Measurements reported in ChEMBL document CHEMBL1152521, “Synthesis and biological evaluation of radioiodinated 2,5-diphenyl-1,3,4-oxadiazoles for detecting beta-amyloid plaques in the brain” (Bioorg Med Chem, 2009).
Calls of active or inactive are those of the source. The calls are words filed in the database; no cut-off is given here.

Columns and labels:
[1] = test system: Stomach; experiment: Biodistribution in ddY mouse stomach assessed per organ at 0.2 to 0.4 uCi, iv after 60 mins post-injection by gamma counting; format: ADME, organism-based; settings: in vivo, 1 h
Method in brief: (§1)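 Normal ddY mice (5-week-old, 22-25 g) were injected by tail vein with 0.2–0.4 μCi of 125I ligand in saline (100 μL) containing 10 μL ethanol. At 2, 10, 30 or 60 min the stomach was removed and gamma counted. Values are % injected dose per organ, mean (SD) of 4-6 animals.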

[2] = test system: Spleen; experiment: Biodistribution in ddY mouse spleen at 0.2 to 0.4 uCi, iv after 60 mins post-injection by gamma counting; format: ADME, organism-based; settings: in vivo, 1 h
Method in brief: (§2)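 Normal ddY mice (5-week-old, 22-25 g) received 0.2–0.4 μCi of the 125I-labelled agent by tail-vein injection in 100 μL saline containing 10 μL ethanol. Animals were killed at 2, 10, 30 or 60 min, and organs were removed, weighed and gamma counted. Values are % injected dose per gram, mean (SD) of 4-6 animals.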

[3] = test system: Stomach; experiment: Biodistribution in ddY mouse stomach assessed per organ at 0.2 to 0.4 uCi, iv after 2 mins post-injection by gamma counting; format: ADME, organism-based; settings: in vivo; method in brief: as §1
[4] = test system: Brain; experiment: Biodistribution in ddY mouse brain at 0.2 to 0.4 uCi, iv after 30 mins post-injection by gamma counting; format: ADME, organism-based; settings: in vivo, 0.5 h; method in brief: as §2
[5] = test system: Blood; experiment: Biodistribution in ddY mouse blood at 0.2 to 0.4 uCi, iv after 2 mins post-injection by gamma counting; format: ADME, organism-based; settings: in vivo; method in brief: as §2
[6] = test system: Stomach; experiment: Biodistribution in ddY mouse stomach assessed per organ at 0.2 to 0.4 uCi, iv after 30 mins post-injection by gamma counting; format: ADME, organism-based; settings: in vivo, 0.5 h; method in brief: as §1
[7] = test system: Pancreas; experiment: Biodistribution in ddY mouse pancreas at 0.2 to 0.4 uCi, iv after 10 mins post-injection by gamma counting; format: ADME, organism-based; settings: in vivo; method in brief: as §2
[8] = test system: Pancreas; experiment: Biodistribution in ddY mouse pancreas at 0.2 to 0.4 uCi, iv after 2 mins post-injection by gamma counting; format: ADME, organism-based; settings: in vivo; method in brief: as §2
[9] = test system: Brain; experiment: Biodistribution in ddY mouse brain at 0.2 to 0.4 uCi, iv after 60 mins post-injection by gamma counting; format: ADME, organism-based; settings: in vivo, 1 h; method in brief: as §2
[10] = test system: Liver; experiment: Biodistribution in ddY mouse liver at 0.2 to 0.4 uCi, iv after 30 mins post-injection by gamma counting; format: ADME, organism-based; settings: in vivo, 0.5 h; method in brief: as §2
[11] = test system: Kidney; experiment: Biodistribution in ddY mouse kidney at 0.2 to 0.4 uCi, iv after 2 mins post-injection by gamma counting; format: ADME, organism-based; settings: in vivo; method in brief: as §2
[12] = test system: Blood; experiment: Biodistribution in ddY mouse blood at 0.2 to 0.4 uCi, iv after 30 mins post-injection by gamma counting; format: ADME, organism-based; settings: in vivo, 0.5 h; method in brief: as §2
[13] = test system: Blood; experiment: Biodistribution in ddY mouse blood at 0.2 to 0.4 uCi, iv after 10 mins post-injection by gamma counting; format: ADME, organism-based; settings: in vivo; method in brief: as §2
[14] = test system: Pancreas; experiment: Biodistribution in ddY mouse pancreas at 0.2 to 0.4 uCi, iv after 30 mins post-injection by gamma counting; format: ADME, organism-based; settings: in vivo, 0.5 h; method in brief: as §2
[15] = test system: Spleen; experiment: Biodistribution in ddY mouse spleen at 0.2 to 0.4 uCi, iv after 10 mins post-injection by gamma counting; format: ADME, organism-based; settings: in vivo; method in brief: as §2
[16] = test system: Heart; experiment: Biodistribution in ddY mouse heart at 0.2 to 0.4 uCi, iv after 30 mins post-injection by gamma counting; format: ADME, organism-based; settings: in vivo, 0.5 h; method in brief: as §2
[17] = test system: Heart; experiment: Biodistribution in ddY mouse heart at 0.2 to 0.4 uCi, iv after 60 mins post-injection by gamma counting; format: ADME, organism-based; settings: in vivo, 1 h; method in brief: as §2
[18] = test system: Heart; experiment: Biodistribution in ddY mouse heart at 0.2 to 0.4 uCi, iv after 2 mins post-injection by gamma counting; format: ADME, organism-based; settings: in vivo; method in brief: as §2
[19] = test system: Kidney; experiment: Biodistribution in ddY mouse kidney at 0.2 to 0.4 uCi, iv after 10 mins post-injection by gamma counting; format: ADME, organism-based; settings: in vivo; method in brief: as §2
[20] = test system: Pancreas; experiment: Biodistribution in ddY mouse pancreas at 0.2 to 0.4 uCi, iv after 60 mins post-injection by gamma counting; format: ADME, organism-based; settings: in vivo, 1 h; method in brief: as §2
[21] = test system: Intestine; experiment: Biodistribution in ddY mouse intestine at 0.2 to 0.4 uCi, iv after 2 mins post-injection by gamma counting; format: ADME, organism-based; settings: in vivo; method in brief: as §2
[22] = test system: Liver; experiment: Biodistribution in ddY mouse liver at 0.2 to 0.4 uCi, iv after 10 mins post-injection by gamma counting; format: ADME, organism-based; settings: in vivo; method in brief: as §2
[23] = test system: Kidney; experiment: Biodistribution in ddY mouse kidney at 0.2 to 0.4 uCi, iv after 60 mins post-injection by gamma counting; format: ADME, organism-based; settings: in vivo, 1 h; method in brief: as §2
[24] = test system: Blood; experiment: Biodistribution in ddY mouse blood at 0.2 to 0.4 uCi, iv after 60 mins post-injection by gamma counting; format: ADME, organism-based; settings: in vivo, 1 h; method in brief: as §2
[25] = test system: Intestine; experiment: Biodistribution in ddY mouse intestine at 0.2 to 0.4 uCi, iv after 60 mins post-injection by gamma counting; format: ADME, organism-based; settings: in vivo, 1 h; method in brief: as §2
[26] = test system: Brain; experiment: Biodistribution in ddY mouse brain at 0.2 to 0.4 uCi, iv after 10 mins post-injection by gamma counting; format: ADME, organism-based; settings: in vivo; method in brief: as §2
[27] = test system: Stomach; experiment: Biodistribution in ddY mouse stomach assessed per organ at 0.2 to 0.4 uCi, iv after 10 mins post-injection by gamma counting; format: ADME, organism-based; settings: in vivo; method in brief: as §1
[28] = test system: Liver; experiment: Biodistribution in ddY mouse liver at 0.2 to 0.4 uCi, iv after 2 mins post-injection by gamma counting; format: ADME, organism-based; settings: in vivo; method in brief: as §2
[29] = test system: Liver; experiment: Biodistribution in ddY mouse liver at 0.2 to 0.4 uCi, iv after 60 mins post-injection by gamma counting; format: ADME, organism-based; settings: in vivo, 1 h; method in brief: as §2
[30] = test system: Intestine; experiment: Biodistribution in ddY mouse intestine at 0.2 to 0.4 uCi, iv after 10 mins post-injection by gamma counting; format: ADME, organism-based; settings: in vivo; method in brief: as §2
[31] = test system: Intestine; experiment: Biodistribution in ddY mouse intestine at 0.2 to 0.4 uCi, iv after 30 mins post-injection by gamma counting; format: ADME, organism-based; settings: in vivo, 0.5 h; method in brief: as §2
[32] = test system: Heart; experiment: Biodistribution in ddY mouse heart at 0.2 to 0.4 uCi, iv after 10 mins post-injection by gamma counting; format: ADME, organism-based; settings: in vivo; method in brief: as §2
[33] = test system: Spleen; experiment: Biodistribution in ddY mouse spleen at 0.2 to 0.4 uCi, iv after 2 mins post-injection by gamma counting; format: ADME, organism-based; settings: in vivo; method in brief: as §2
[34] = test system: Kidney; experiment: Biodistribution in ddY mouse kidney at 0.2 to 0.4 uCi, iv after 30 mins post-injection by gamma counting; format: ADME, organism-based; settings: in vivo, 0.5 h; method in brief: as §2
[35] = test system: Spleen; experiment: Biodistribution in ddY mouse spleen at 0.2 to 0.4 uCi, iv after 30 mins post-injection by gamma counting; format: ADME, organism-based; settings: in vivo, 0.5 h; method in brief: as §2
[36] = test system: Brain; experiment: Biodistribution in ddY mouse brain at 0.2 to 0.4 uCi, iv after 2 mins post-injection by gamma counting; format: ADME, organism-based; settings: in vivo; method in brief: as §2
[37] = Octanol-phosphate buffer partition coefficient, log P at pH 7.4 by gamma counting of radioactivity
[38] = organism: Mus musculus; experiment: Binding affinity to amyloid beta (1-42) in normal mouse brain at 100 uM after 30 mins by thioflavin S staining-based fluorescence microscopic analysis
[39] = organism: Mus musculus; experiment: Binding affinity to amyloid beta (1-42) in brain of transgenic 2576 mouse Alzheimer's model at 100 uM after 30 mins by thioflavin S staining-based fluorescence microscopic analysis
[40] = Displacement of [125I]IMPY from aggregated amyloid beta (1-42) by gamma counting

## CN(C)c1ccc(-c2nnc(-c3ccc([125I])cc3)o2)cc1
[1]
  Drug uptake: 5.5 %ID
[2]
  Drug uptake: 2.05 % ID/g
[3]
  Drug uptake: 1.4 %ID
[4]
  Drug uptake: 3.16 % ID/g
[5]
  Drug uptake: 3.28 % ID/g
[6]
  Drug uptake: 4.79 %ID
[7]
  Drug uptake: 4.39 % ID/g
[8]
  Drug uptake: 5.32 % ID/g
[9]
  Drug uptake: 1.78 % ID/g
[10]
  Drug uptake: 12.64 % ID/g
[11]
  Drug uptake: 9.14 % ID/g
[12]
  Drug uptake: 2.53 % ID/g
[13]
  Drug uptake: 3.51 % ID/g
[14]
  Drug uptake: 2.5 % ID/g
[15]
  Drug uptake: 4.1 % ID/g
[16]
  Drug uptake: 2.03 % ID/g
[17]
  Drug uptake: 1.54 % ID/g
[18]
  Drug uptake: 3.99 % ID/g
[19]
  Drug uptake: 7.8 % ID/g
[20]
  Drug uptake: 2.14 % ID/g
[21]
  Drug uptake: 2.28 % ID/g
[22]
  Drug uptake: 19.12 % ID/g
[23]
  Drug uptake: 3.81 % ID/g
[24]
  Drug uptake: 2.21 % ID/g
[25]
  Drug uptake: 16.22 % ID/g
[26]
  Drug uptake: 5.93 % ID/g
[27]
  Drug uptake: 4.73 %ID
[28]
  Drug uptake: 15.87 % ID/g
[29]
  Drug uptake: 10.01 % ID/g
[30]
  Drug uptake: 11.34 % ID/g
[31]
  Drug uptake: 12.58 % ID/g
[32]
  Drug uptake: 3.55 % ID/g
[33]
  Drug uptake: 3.56 % ID/g
[34]
  Drug uptake: 5.71 % ID/g
[35]
  Drug uptake: 2.63 % ID/g
[36]
  Drug uptake: 2.98 % ID/g

## COc1ccc(-c2nnc(-c3ccc([125I])cc3)o2)cc1
[1]
  Drug uptake: 2.9 %ID
[2]
  Drug uptake: 0.6 % ID/g
[3]
  Drug uptake: 0.71 %ID
[4]
  Drug uptake: 1.04 % ID/g
[5]
  Drug uptake: 1.84 % ID/g
[6]
  Drug uptake: 3.12 %ID
[7]
  Drug uptake: 1.98 % ID/g
[8]
  Drug uptake: 4.74 % ID/g
[9]
  Drug uptake: 0.36 % ID/g
[10]
  Drug uptake: 8.07 % ID/g
[11]
  Drug uptake: 7.14 % ID/g
[12]
  Drug uptake: 1.26 % ID/g
[13]
  Drug uptake: 1.6 % ID/g
[14]
  Drug uptake: 0.96 % ID/g
[15]
  Drug uptake: 1.51 % ID/g
[16]
  Drug uptake: 0.92 % ID/g
[17]
  Drug uptake: 0.43 % ID/g
[18]
  Drug uptake: 4.8 % ID/g
[19]
  Drug uptake: 4.85 % ID/g
[20]
  Drug uptake: 0.57 % ID/g
[21]
  Drug uptake: 2.07 % ID/g
[22]
  Drug uptake: 12.6 % ID/g
[23]
  Drug uptake: 2.48 % ID/g
[24]
  Drug uptake: 0.8 % ID/g
[25]
  Drug uptake: 19.85 % ID/g
[26]
  Drug uptake: 2.74 % ID/g
[27]
  Drug uptake: 1.41 %ID
[28]
  Drug uptake: 9.6 % ID/g
[29]
  Drug uptake: 4.65 % ID/g
[30]
  Drug uptake: 4.49 % ID/g
[31]
  Drug uptake: 10.06 % ID/g
[32]
  Drug uptake: 1.73 % ID/g
[33]
  Drug uptake: 2.44 % ID/g
[34]
  Drug uptake: 4.36 % ID/g
[35]
  Drug uptake: 0.8 % ID/g
[36]
  Drug uptake: 3.75 % ID/g

## CN(C)c1ccc(-c2nnc(-c3ccc(I)cc3)o2)cc1
[37]
  logD: 2.43
[38]
  Activity: inactive
[39]
  Activity: Active
[40]
  Ki: 20.1 nM
